The results in this text go back to ChEMBL document CHEMBL1152439, “Calcitriol derivatives with two different side chains at C-20. V. Potent inhibitors of mammary carcinogenesis and inducers of leukemia differentiation” (J Med Chem, 2009).

The nature of assay [1]: Antiproliferative activity against human MCF10CA1a after 3 days by [3H]thymidine uptake assay. In kind it is functional.
The test system of assay [2] is NB-4. The assay can be described thus: Induction of cell differentiation in human NB4 cells assessed as induction of induction of cell surface marker CD14 expression at 1 nM after 48 hrs. It is filed as functional, cell-based. The method in brief: (§1)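 NB4 human promyelocytic leukemia cells kept in log-phase suspension in RPMI 1640 with 10% […] iron-supplemented bovine calf serum, 37 °C, 5% CO₂. Exposed to compounds at 1 nM for 48 h; 1 × 10⁶ cells washed twice in PBS, then labelled with MY4-RD1 and Mo1-FITC antibodies to measure surface CD14 and CD11b expression.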

The subject of assay [3] is NB-4. Put plainly: Induction of cell differentiation in human NB4 cells assessed as induction of induction of cell surface marker CD11b expression at 1 nM after 48 hrs. It is filed as functional, cell-based. Put shortly:
as §1

Active and inactive are the calls of the source. The calls are words filed in the database; no cut-off is given here. Where only a bound is given, the exact number is not on record here.

A word on the IC50: it is the concentration at which inhibition is half-maximal. Regarding `[2H]C([2H])([2H])C(O)(CCC[C@H](CC#CC(O)(C(F)(F)F)C(F)(F)F)[C@H]1CC[C@H]2/C(=C/C=C3C[C@@H](O)C[C@H](O)C3)CCC[C@]12C)C([2H])([2H])[2H]`, the IC50 in assay [1] is 0.19 nM.

For the compound `C=C1/C(=C\C=C2/CCC[C@]3(C)[C@@H]([C@H](C/C=C\C(O)(C(F)(F)F)C(F)(F)F)CCCC(C)(C)O)CC[C@@H]23)C[C@@H](O)C[C@@H]1F`, the result in assay [2] (tested as the 2H-labelled form) and in assay [3] (tested as the 2H-labelled form) was Active.

`C=C1/C(=C\C=C2/CCC[C@]3(C)[C@@H]([C@@H](C/C=C\C(O)(C(F)(F)F)C(F)(F)F)CCCC(C)(C)O)CC[C@@H]23)C[C@@H](O)C[C@@H]1F`: the outcome in assay [2] (tested as the 2H-labelled form) and in assay [3] (tested as the 2H-labelled form) was Active.

Regarding `C=C1/C(=C\C=C2/CCC[C@]3(C)[C@@H]([C@@H](CC#CC(O)(C(F)(F)F)C(F)(F)F)CCCC(C)(C)O)CC[C@@H]23)C[C@@H](O)C[C@@H]1F`, the outcome in assay [2] (tested as the 2H-labelled form) and in assay [3] (tested as the 2H-labelled form) was Active.

On to `C=C1/C(=C\C=C2/CCC[C@]3(C)[C@@H]([C@@H](C/C=C\C(O)(C(F)(F)F)C(F)(F)F)CCCC(C)(C)O)CC[C@@H]23)C[C@@H](O)C[C@@H]1O`, for which the outcome in assay [2] (tested as the 2H-labelled form) and in assay [3] (tested as the 2H-labelled form) was Active.

On to `C=C1/C(=C\C=C2/CCC[C@]3(C)[C@@H]([C@H](C)CCCC(C)(C)O)CC[C@@H]23)C[C@@H](O)C[C@@H]1O`, for which the result in assay [2] and in assay [3] was Active.

Regarding `[2H]C([2H])([2H])C(O)(CCC[C@H](CC#CC(O)(C(F)(F)F)C(F)(F)F)[C@H]1CC[C@H]2/C(=C/C=C3/C[C@@H](O)C[C@H](O)C3=C)CCC[C@]12C)C([2H])([2H])[2H]`, the IC50 in assay [1] was 0.053 nM.

For the compound `C=C1/C(=C\C=C2/CCC[C@]3(C)[C@@H]([C@@H](CC#CC(O)(C(F)(F)F)C(F)(F)F)CCCC(C)(C)O)CC[C@@H]23)C[C@@H](O)C[C@@H]1O`, the result in assay [2] (tested as the 2H-labelled form) and in assay [3] (tested as the 2H-labelled form) was Active.

For `CC(C)(O)CCC[C@H](C/C=C\C(O)(C(F)(F)F)C(F)(F)F)[C@H]1CC[C@H]2/C(=C/C=C3C[C@@H](O)C[C@H](O)C3)CCC[C@]12C`, the outcome in assay [2] (tested as the 2H-labelled form) and in assay [3] (tested as the 2H-labelled form) was Active.

Turning to `C=C1/C(=C\C=C2/CCC[C@]3(C)[C@@H]([C@H](C/C=C\C(O)(C(F)(F)F)C(F)(F)F)CCCC(C)(C)O)CC[C@@H]23)C[C@@H](O)C[C@@H]1O`, the outcome in assay [2] (tested as the 2H-labelled form) and in assay [3] (tested as the 2H-labelled form) was Active.

In assay [1], `[2H]C([2H])([2H])C(O)(CCC[C@@H](CC#CC(O)(C(F)(F)F)C(F)(F)F)[C@H]1CC[C@H]2/C(=C/C=C3/C[C@@H](O)C[C@H](O)C3=C)CCC[C@]12C)C([2H])([2H])[2H]` displayed an IC50 of 0.062 nM.

For the compound `C=C1/C(=C\C=C2/CCC[C@]3(C)[C@@H]([C@H](CC#CC(O)(C(F)(F)F)C(F)(F)F)CCCC(C)(C)O)CC[C@@H]23)C[C@@H](O)C[C@@H]1O`, the outcome in assay [2] (tested as the 2H-labelled form) and in assay [3] (tested as the 2H-labelled form) was Active.

As to `[2H]C([2H])([2H])C(O)(CCC[C@H](C/C=C\C(O)(C(F)(F)F)C(F)(F)F)[C@H]1CC[C@H]2/C(=C/C=C3C[C@@H](O)C[C@H](O)C3)CCC[C@]12C)C([2H])([2H])[2H]`, half-maximal inhibition in assay [1] (IC50) required 0.43 nM.

On to `[2H]C([2H])([2H])C(O)(CCC[C@@H](C/C=C\C(O)(C(F)(F)F)C(F)(F)F)[C@H]1CC[C@H]2/C(=C/C=C3/C[C@@H](O)C[C@H](F)C3=C)CCC[C@]12C)C([2H])([2H])[2H]`, for which, in assay [1], the IC50 is > 10 nM.

For `[2H]C([2H])([2H])C(O)(CCC[C@H](C/C=C\C(O)(C(F)(F)F)C(F)(F)F)[C@H]1CC[C@H]2/C(=C/C=C3/C[C@@H](O)C[C@H](O)C3=C)CCC[C@]12C)C([2H])([2H])[2H]`, inhibition in assay [1] was half-maximal at 0.56 nM (IC50).

In the case of `[2H]C([2H])([2H])C(O)(CCC[C@H](CC#CC(O)(C(F)(F)F)C(F)(F)F)[C@H]1CC[C@H]2/C(=C/C=C3/C[C@@H](O)C[C@H](F)C3=C)CCC[C@]12C)C([2H])([2H])[2H]`, in assay [1], it took 1.6 nM to reach half-maximal inhibition (IC50).

`[2H]C([2H])([2H])C(O)(CCC[C@@H](CC#CC(O)(C(F)(F)F)C(F)(F)F)[C@H]1CC[C@H]2/C(=C/C=C3/C[C@@H](O)C[C@H](F)C3=C)CCC[C@]12C)C([2H])([2H])[2H]` displayed an IC50 in assay [1] of 0.56 nM.

With `CC(C)(O)CCC[C@@H](C/C=C\C(O)(C(F)(F)F)C(F)(F)F)[C@H]1CC[C@H]2/C(=C/C=C3C[C@@H](O)C[C@H](O)C3)CCC[C@]12C`, the outcome in assay [2] (tested as the 2H-labelled form) and in assay [3] (tested as the 2H-labelled form) was Active.

Consider `CC(C)(O)CCC[C@@H](CC#CC(O)(C(F)(F)F)C(F)(F)F)[C@H]1CC[C@H]2/C(=C/C=C3C[C@@H](O)C[C@H](O)C3)CCC[C@]12C`, for which the outcome in assay [2] (tested as the 2H-labelled form) and in assay [3] (tested as the 2H-labelled form) was Active.

As for `C=C1/C(=C\C=C2/CCC[C@]3(C)[C@@H]([C@H](CC#CC(O)(C(F)(F)F)C(F)(F)F)CCCC(C)(C)O)CC[C@@H]23)C[C@@H](O)C[C@@H]1F`, the outcome in assay [2] (tested as the 2H-labelled form) and in assay [3] (tested as the 2H-labelled form) was Active.

Turning to `[2H]C([2H])([2H])C(O)(CCC[C@@H](C/C=C\C(O)(C(F)(F)F)C(F)(F)F)[C@H]1CC[C@H]2/C(=C/C=C3/C[C@@H](O)C[C@H](O)C3=C)CCC[C@]12C)C([2H])([2H])[2H]`, in assay [1], half-maximal inhibition (IC50) required 1.6 nM.

In turn, `[2H]C([2H])([2H])C(O)(CCC[C@@H](CC#CC(O)(C(F)(F)F)C(F)(F)F)[C@H]1CC[C@H]2/C(=C/C=C3C[C@@H](O)C[C@H](O)C3)CCC[C@]12C)C([2H])([2H])[2H]` registered an IC50 in assay [1] of 0.12 nM.

In the case of `[2H]C([2H])([2H])C(O)(CCC[C@H](C/C=C\C(O)(C(F)(F)F)C(F)(F)F)[C@H]1CC[C@H]2/C(=C/C=C3/C[C@@H](O)C[C@H](F)C3=C)CCC[C@]12C)C([2H])([2H])[2H]`, the IC50 in assay [1] was 6.9 nM.

Regarding `[2H]C([2H])([2H])C(O)(CCC[C@@H](C/C=C\C(O)(C(F)(F)F)C(F)(F)F)[C@H]1CC[C@H]2/C(=C/C=C3C[C@@H](O)C[C@H](O)C3)CCC[C@]12C)C([2H])([2H])[2H]`, the IC50 in assay [1] stood at 3.2 nM.

Take `CC(C)(O)CCC[C@H](CC#CC(O)(C(F)(F)F)C(F)(F)F)[C@H]1CC[C@H]2/C(=C/C=C3C[C@@H](O)C[C@H](O)C3)CCC[C@]12C`: the result in assay [2] (tested as the 2H-labelled form) and in assay [3] (tested as the 2H-labelled form) was Active.
